Reference: paper PMC2570394 (Diabetes, 2008)
Where two headings read alike, the source gives them in different places.

Experiments:
DIO rats [1] = test: Plasma measurements after central or global CB1 blockade in DIO rats; assay type: in vivo; settings: Central CB1 blockade, icv 5 μg/rat per day, 6 days, mean ± SE
In short: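 Diet-induced obese rats (45% high-fat diet, 8 weeks) got test compound 5 μg/rat per day icv for 6 days, alongside vehicle and pair-fed controls. Plasma glucose was measured by the glucose oxidase method, and nonesterified fatty acids by commercial kit. Corticosterone and insulin were measured by double-antibody radioimmunoassay. Means ± SE.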

DIO rats [2] = assay type: in vivo, rat; settings: 6 days
Zucker rats = settings: cited from earlier work
DIO rats [3] = assay type: in vivo, rat; settings: 6 days; remark: listed apart in the source
In short: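 Male Sprague-Dawley rats were fed a 45% high-fat diet for 8 weeks, then given vehicle or test compound for 6 days, with a vehicle pair-fed group. They were fasted overnight and anaesthetised with pentobarbital 50 mg/kg i.p. Clamps were run basal and insulin-stimulated (200 mU/ml) with D-[U-14C]glucose infusion (5 μCi/ml). A 2-deoxy-D-[1-3H]glucose bolus (30 μCi/rat) followed, and tissue 2-DG-6-P gave a utilisation index in ng/min/mg. n=5–7.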

[4] = test system: diet-induced obese (DIO) mice; settings: cited from earlier work
normal rats [5] = test: Food intake and body weight during 6-day CB1 antagonist infusion in lean rats; assay type: in vivo, rat; settings: 6 days; for body weight / food intake: lean rats
In short: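 Rats on standard chow received test compound for 6 days, either 3 or 5 μg/rat per day icv or 5 μg/rat per day s.c. Both routes used osmotic minipumps. Vehicle was isotonic saline with 0.3% Tween 80. Icv cannula placement was checked by drinking response to icv angiotensin II (5 ng/μl). Vehicle pair-fed rats got the treated group's daily intake before dark onset. Food intake and body weight were recorded daily. n=5–7, means ± SE.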

normal rats [6] = test: Quantitative RT-PCR of lipid metabolism enzymes in WAT and liver of lean rats; assay type: in vivo, rat; settings: 6 days
In short: (§1)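 Lean or diet-induced obese rats received 6-day treatment with vehicle and pair-fed controls. Epididymal WAT and liver were freeze-clamped and kept at −80°C. Real-time qPCR used SYBR Green, ~70 ng template cDNA and primers at 0.5 μmol/l final. Relative levels came from a standard curve and were normalised to ribosomal protein S29 in WAT and cyclophilin A in liver. n=5–7, means ± SE.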

obese Zucker rats = settings: 30 mg/kg, 8 weeks; cited from earlier work
DIO rats [7] = test: Triglyceride content in epididymal WAT and plasma of DIO rats; assay type: in vivo, rat; settings: 6 days
In short: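 Diet-induced obese rats received test compound for 6 days, either 5 μg/day icv by minipump or 10 mg/kg per day i.p., alongside vehicle and pair-fed groups. Lipids were extracted from epididymal WAT. After the organic solvent was evaporated, triglyceride was measured enzymatically in duplicate. Plasma triglyceride was measured by commercial kit. n=5–7, means ± SE.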

[8] = test system: isolated soleus muscle of ob/ob mice; settings: cited from earlier work
[9] = assay type: in vivo, mice (C57BL/6J; settings: male, C57BL/6J, mouse, ip, 10 mg/kg
rat = settings: acute intracerebroventricular injection, 3 μg/rat per day; cited from earlier work
DIO rats [10] = assay type: in vivo, rat
In short: as §1

CB1 receptor = settings: by reducing food intake and increasing energy expenditure and fat oxidation; cited from earlier work
[11] = intracerebroventricular 5 μg/rat per day
[12] = intracerebroventricular 3 μg/rat per day
[13] = peripheral 5 μg/rat per day via subcutaneous minipumps
[14] = normal rats, icv 5 μg/day, similar in vehicle pair-fed group
[15] = ip 10 mg/kg, 6 days, independent of hypophagia

## Cc1c(C(=O)NN2CCCCC2)nn(-c2ccc(Cl)cc2Cl)c1-c1ccc(Cl)cc1 [SR141716, Rimonabant]
DIO rats [1]
  Corticosterone (plasma): 59.77 ± 7.26 ng/mL
  Glucose (plasma): 3.78 ± 0.12 mmol/L
  Insulin (plasma): 0.58 ± 0.12 ng/mL
  Nonesterified fatty acids (plasma): 0.66 ± 0.13 mmol/L
DIO rats [2]; [11]
  decrease in food intake: 31%
DIO rats [2]; intracerebroventricular 5 μg/rat per day, mimicked by pair feeding
  body weight: loss of body weight
DIO rats [2]; intraperitoneal 10 mg/kg per day, P < 0.01
  decrease in food consumption: 40%
Zucker rats
  body weight: maintained reduction
  food intake: transient suppression
DIO rats [3]; icv 5 μg/day
  overall insulin sensitivity: failed to elicit any change
DIO rats [3]; icv 5 μg/day, vs vehicle
  glucose infusion rate (GIR): identical
  glucose uptake in skeletal muscle and WAT: identical
  hepatic glucose production (HGP): identical
DIO rats [3]; ip 10 mg/kg
  overall insulin sensitivity: enhanced
DIO rats [3]; ip 10 mg/kg, comparable in vehicle pair-fed rats
  hepatic glucose production (HGP): suppressed
DIO rats [3]; ip 10 mg/kg, food-independent effect
  glucose utilization by adipose tissue: increased
DIO rats [3]; ip 10 mg/kg, similar increase in vehicle pair-fed group
  glucose infusion rate (GIR): higher
[4]
  body weight: maintained reduction
  food intake: transient suppression
Normal rats [5]; [12]
  body weight: no effect
  food intake: no effect
Normal rats [5]; [11]
  body weight: loss of body weight
Normal rats [5]; [13]
  body weight: unable to detect changes
  food intake: unable to detect changes
Normal rats [5]; normal rats, intracerebroventricular 5 μg/rat per day
  decrease in food intake: 17%
Normal rats [6]; lean rats, 5 μg/rat per day given peripherally
  WAT mRNA expression of lipid metabolism enzymes: no change
Normal rats [6]; lean rats, icv 5 μg/day
  liver gene expression of key enzymes regulating triglyceride metabolism: No significant difference
Normal rats [6]; [14]
  WAT expression of CPT-1: increased
  WAT expression of genes promoting lipogenesis and triglyceride storage (FAS, SCD-1, ACCα, LPL): markedly reduced
Obese Zucker rats
  hepatic lipid metabolism: food intake–independent effect
DIO rats [7]; icv 5 μg/day
  triglyceride levels in WAT: did not modify
  triglyceride levels in plasma: did not modify
DIO rats [7]; ip 10 mg/kg, not observed in vehicle pair-fed group
  WAT triglyceride content: decreased
[8]
  glucose uptake: increases
[9]; brain
  Cmax: 1010 ± 384 ng/g
  concentration at 25.1 h: 186 ± 37.5 ng/g
  half-life: 566 min
[9]; serum
  Cmax: 258 ± 58.9 ng/mL
  concentration at 25.1 h: 20.5 ± 9.25 ng/mL
  half-life: 380 min
rat
  food intake: decreases
DIO rats [10]; WAT, drug treatment (data not shown)
  expression of hormone-sensitive lipase and adipose triglyceride lipase: not modified
DIO rats [10]; icv 5 μg/day, 6 days
  WAT CPT-1 expression: trend toward an increase
DIO rats [10]; icv 5 μg/day, 6 days, also present in pair-fed group
  WAT SCD-1 expression: decrease
DIO rats [10]; icv 5 μg/day, 6 days, similar decrease in vehicle pair-fed animals
  liver SCD-1 expression: decreased
DIO rats [10]; ip 10 mg/kg, 6 days
  liver gene expression of lipid metabolism enzymes: No modification
DIO rats [10]; ip 10 mg/kg, 6 days, also in vehicle pair-fed group
  liver expression of glucose-6-phosphatase: marked decrease
DIO rats [10]; [15]
  WAT CPT-1 expression: increase
  WAT SCD-1 expression: decrease

## C[C@H](NC(=O)C(C)(C)Oc1ccc(C(F)(F)F)cn1)[C@@H](Cc1ccc(Cl)cc1)c1cccc(C#N)c1 [taranabant]
CB1 receptor
  body weight: weight loss
